Bioassay records from PubChem.
Most compounds without a hit are left out; they make up all but 2.3% or so of the library.
TPT1 inh: Candida albicans TPT1 enzyme inhibitors, primary screen, biochemical, fluorescence polarization. AID 1962, 2009. recombinant caTPT1, FP RNA substrate dephosphorylation. tRNA 2'-phosphotransferase TPT1 (Candida albicans SC5314). inhibition, % at 5 µM. 300,000 compounds, 0.81% hits;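 active means inhibition above the mean of all tested compounds plus 3 SD, set per screening campaign, cut at about 24% in these data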
CSN inh: inhibitors of CSN-mediated cullin deneddylation, primary screen, biochemical, fluorescence polarization, uHTS | Purified CSN, SCF-Nedd8-OG deneddylation | inhibition, % at 12.5 µM | 360,000 compounds, 0.38% hits | AID 651999, 2013;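 active means pattern-corrected inhibition above about 35%, with an unprinted fluorescence ratio check between 0.5 and 1.5, limit read from the data, passing the limit was not always enough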
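Material: human Csn5 produced in HEK293T cells; Input: enzyme 0.24 nM; Reagent: SCFSkp2-Nedd8OG substrate at 10 nM final; Dosing: 12.5 µM compound; Incubation: 90 min reaction at room temperature; Detection: fluorescence polarization of the substrate; Evaluation: % inhibition of substrate cleavage by Csn5; Control set: substrate-only high control, full reaction low control.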
HNF4A DNA FP: change in binding of human HNF4A to DNA, primary screen, biochemical, fluorescence polarization, FITC-DNA | Hepatocyte nuclear factor 4-alpha (Homo sapiens), P41235 | 1 h | activity change, % at 10 µM | 360,000 compounds, 0.3% hits; in the data active means activity change above about 30%, passing the limit was not always enough
CRFR2-BP ag: agonists of CRF-BP/CRF-R2 complex, primary screen, cell-based, HEK293, calcium dye fluorescence, uHTS; CRF-binding protein / CRF receptor 2 complex (human); calcium dye fluorescence (FLIPR); percent of saturating CRF peptide response; activation, % at 13.2 µM; 350,000 compounds, 0.46% hits; AID 588473, 2011;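 active means activation of at least 50%, plus an integration ratio under a set limit after plate pattern correction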
CRFR2-BP antag: antagonists of CRF-BP/CRF-R2 complex, primary screen, cell-based, HEK293, calcium dye fluorescence, uHTS | CRF-induced calcium fluorescence | 350,000 compounds, 0.59% hits | inhibition, % at 11.8 µM;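 active means inhibition of the ligand-induced calcium signal above about 50% at the single tested concentration, limit read from the data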
Rpn11 block: Rpn11 (PSMD14) deubiquitinase inhibitors, primary screen, biochemical, fluorescence polarization, uHTS; 26S proteasome non-ATPase regulatory subunit 14 (Homo sapiens), O00487; human 26S proteasome, Ub4-pepOG fluorescence polarization; 20S core pre-blocked with epoxomicin; calls only at 20 µM; 360,000 compounds, 0.59% hits;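 active means inhibition at 20 µM, scaled to each plate's controls, above about 33%, limit read from the data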
TPT1 inh confirm: Candida albicans TPT1 inhibitors, confirmation, biochemical, fluorescence polarization, triplicate. AID 2149, 2009. 2,400 compounds, 74% hits. recombinant caTPT1, RNase T1 coupled. inhibition, % at 5 µM. shares compounds with TPT1 inh;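 active means inhibition above the primary screen limit, the mean inhibition of all tested compounds plus 3 SD, cut at about 25% in these data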
RNase T1 counter: RNase T1 inhibitors, counter-screen for TPT1 inhibitor project, biochemical, fluorescence polarization; 2,400 compounds, 83% hits; shares compounds with TPT1 inh; AID 2153, 2009; RNase T1 cleavage, 1536-well; inhibition, % at 5 µM;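 active means inhibition above the solvent-only control well mean plus 3 SD, limit set per screening run, cut at about 23% in these data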;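 further: inhibitors block cleavage so intact labeled substrate keeps polarization high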
CSN deneddyl val: Csn5 deneddylation inhibitors, confirmation, biochemical, fluorescence polarization, single concentration, SCF-Nedd8OG substrate; shares compounds with CSN inh; Csn5 deneddylation of SCF-Nedd8OG, 90 min; inhibition, % at 16.6 µM; 540 compounds, 62% hits; AID 720654, 2013; in the data active means inhibition above about 50%
MMP-2 counter: MMP-2 protease inhibition counter-screen, confirmation, counter-screen for CSN deneddylation inhibitor project, biochemical, fluorescence, single concentration; shares compounds with CSN inh; recombinant MMP-2, FRET substrate fluorescence, 60 min; inhibition, % at 16.6 µM; 540 compounds, 33% hits;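 active means corrected plate-normalized z-score of 5 or more, or -5 or less, or inhibition of 15% or more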
Thrombin cntr: blocks bovine thrombin in a CSN deneddylation counter-screen | shares compounds with CSN inh | bovine thrombin cleavage of Ub4-pepOG, fluorescence polarization | inhibition, % at 16.6 µM | 540 compounds, 49% hits | AID 720656;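 active means inhibition at or above a set limit, with a fluorescence interference ratio between 0.5 and a set maximum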
Target sequence (P00735 whole entry, looked up): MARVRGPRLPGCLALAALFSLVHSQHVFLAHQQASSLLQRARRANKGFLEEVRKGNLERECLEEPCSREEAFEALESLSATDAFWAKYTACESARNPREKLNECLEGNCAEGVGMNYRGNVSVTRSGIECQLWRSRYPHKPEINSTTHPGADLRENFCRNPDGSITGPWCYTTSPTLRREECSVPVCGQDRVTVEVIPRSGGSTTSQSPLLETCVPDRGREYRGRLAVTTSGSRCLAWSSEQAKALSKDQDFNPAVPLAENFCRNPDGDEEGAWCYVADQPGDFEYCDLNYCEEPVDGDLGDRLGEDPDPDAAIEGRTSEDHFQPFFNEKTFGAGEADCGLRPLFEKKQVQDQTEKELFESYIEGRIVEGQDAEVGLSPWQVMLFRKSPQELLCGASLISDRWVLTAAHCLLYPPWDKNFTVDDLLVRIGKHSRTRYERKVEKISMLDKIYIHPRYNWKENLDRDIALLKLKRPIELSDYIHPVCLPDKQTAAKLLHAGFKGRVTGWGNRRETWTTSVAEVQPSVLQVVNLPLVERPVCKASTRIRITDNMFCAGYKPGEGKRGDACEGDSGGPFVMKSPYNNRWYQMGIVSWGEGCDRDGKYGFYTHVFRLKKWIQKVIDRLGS
Numbers stand for hits; . = inactive; / = no result given; + = active, no number.

SMILES | TPT1 inh | CSN inh | HNF4A DNA FP | CRFR2-BP ag | CRFR2-BP antag | Rpn11 block | TPT1 inh confirm | RNase T1 counter | CSN deneddyl val | MMP-2 counter | Thrombin cntr
CC1=Nc2ccccc2/C1=C/c1sc(=N)n(-c2nccs2)c1O | 99 | 44 | . | . | . | + | 112 | 122 | . | 17 | 43
CC(C)OC(=O)CN1C(=O)S/C(=C/c2ccc(N3CCCCC3)o2)C1=O | 180 | 51 | . | . | . | / | + | 179 | 73 | -114 | .
Cc1ccc(N=Cc2sc(O)c3ccccc23)cc1 | 142 | 40 | . | 59 | . | / | 111 | 109 | 82 | . | 57
CCCN(CCC)CC(O)Cn1cc(/C=C/C(=O)c2cccs2)c2ccccc21 (stereo unspecified) | 61 | 42 | . | . | . | / | 64 | 72 | 71 | . | 35
Cc1ccc(C2=CC(c3ccccc3)n3ncnc3N2)cc1 (stereo unspecified) | . | . | . | . | . | . | / | / | / | / | /
CC(C)(C)OC(=O)NC(Cc1ccccc1)C(=O)O (stereo unspecified) | . | . | . | . | . | . | / | / | / | / | /
Cc1cc(=O)oc2cc(OCC(=O)N3CCN(c4ccc(F)cc4)CC3)ccc12 | . | . | . | . | . | . | / | / | / | / | /
O=C1/C(=C\c2ccc(O)c(O)c2)N=C2CCCCCN12 | 27 | 38 | . | . | . | / | 45 | 47 | 69 | . | 45
CC1C(=O)N(Cc2ccc(F)cc2)c2ccccc2N1C(=O)c1c(F)cccc1F (stereo unspecified) | . | . | . | . | . | . | / | / | / | / | /
CN(C)c1ccc(/C=C/C(=O)c2ccccc2O)cc1 | 68 | 70 | . | . | . | / | 55 | 64 | 92 | . | 65
OC(CNC1CCCc2ccccc21)COc1c(Cl)cccc1Cl (stereo unspecified) | . | . | . | . | . | . | / | / | / | / | /
Cc1nc(S(=O)(=O)N2CCN(C3c4ccccc4-c4ccccc43)CC2)cn1C | . | . | . | . | . | . | / | / | / | / | /
Cc1n[nH]c(=S)n1/N=C/c1cccc(OCc2ccccc2)c1 | . | . | . | . | . | . | / | / | / | / | /
CC(/C=C1\SC(=S)N(NC(=O)c2ccccc2C)C1=O)=C\c1ccccc1 | . | . | . | . | . | . | / | / | / | / | /
